# Hits are enriched below; roughly 2.7% of the tested compounds scored in any of these assays.
# Measles CPE – protection of cells from measles virus | AID 841 | protection (pct of control), % at 4 µM | Measles virus-infected cells, CPE protection, absorbance | 1.5% of 140,000 active; in the data active = protection mostly above about 24%, no sharp cut-off; inactive = mostly below about 26%
# ABCB1 block – blocks JC-1 efflux by human ABCB1 transporter | 0.067% of 190,000 active | AID 1326 | CCRF-Adr cells, flow cytometry | inhibition, % at 6.6 µM; in the data active = inhibition above about 40%;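 note: 0% = vehicle and 100% = reference inhibitor; higher value means more JC-1 retained so stronger ABCB1 efflux block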
# FLuc act counter – affects firefly luciferase, flagging false hits in luciferase stimulation screens | 200,000 tested, under 10 active | AID 1027 | ATPlite luciferase biochemical, luminescence, 10 min; 0 = ATP-free wells, 1 = DMSO control | activation factor at 10 µM;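 active = luciferase activation factor, scaled between plate controls, of at least 2 with compound at 10 µM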
#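 System: Luciferase/luciferin detection reagent, cell-free biochemical luciferase assay | Medium: PBS buffer for ATP | Dosing: Test compounds dosed from 2 mM stocks in 100% DMSO | Timing: 10 min at ambient temperature | Signal: Luminescence measurement of luciferase light output | Evaluation: Luciferase activation, seen as luminescence increase over controls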
# DTT redox prof – compounds producing H2O2 with reducing agent – biochemical, NIH compound library profiling, artefact control for MLSCN library redox annotation, primary screen; DTT-dependent redox cycling H2O2, phenol red/HRP absorbance; 100% = 100 µM peroxide control, 0% = buffer; 0.03% of 200,000 active; AID 878; activation, % at 10 µM;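 active = activation of at least 50% relative to the plate's high and low controls in the primary single-dose screen; inactive = activation below 50%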;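 note: compound incubated with DTT at 0.8 mM final as the reducing agent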
# FLuc inhib CS – Photinus pyralis luciferase inhibition counter-screen. ATPLite firefly luciferase biochemical luminescence, 10 min. inhibition, % at 10 µM. 1.5% of 200,000 active;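 active = inhibition above about 50% when tested at 10 µM, limit read from the data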
# ABCG2 inh – inhibitors of human ABCG2 transporter, ABCB1 counter-screen. Q9UNQ0. inhibition, % at 6.6 µM. IgMXP3 cells, JC-1 efflux, flow cytometry. 0.1% of 190,000 active;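 active = inhibition above 80%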;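 note: 0% = DMSO and 100% = nicardipine control wells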
#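 Test system: IgMXP3 cells (ABCG2) mixed with DDAO far-red-labelled CCRF-Adr cells (ABCB1). Reagent: JC-1 transporter substrate. Compound dosing: single test compound dose, 6.6 µM final. Times: 10 min compound exposure, 25 °C. Detection: flow cytometry of retained JC-1 fluorescence. Read-out basis: efflux inhibition in percent versus controls. Controls: nicardipine and DMSO wells.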
# An asterisk follows results filed as active; . = not tested or not shown.
SMILES,Measles CPE,ABCB1 block,FLuc act counter,DTT redox prof,FLuc inhib CS,ABCG2 inh
c1ccc(C(c2ccccc2)N2CCN(c3nc4ccccc4n4cnnc34)CC2)cc1,43,1,1,2,-4,4
N/C(=N\OC(=O)c1ccc2c(c1)OCO2)c1ccc([N+](=O)[O-])cc1,.,0,0.9,-1,15,1
CC(C)CNS(=O)(=O)c1ccc(CCC(=O)NCCC2=CCCCC2)cc1,.,0,1.1,0,-7,3
O=C(Nc1ccc(Cl)cn1)c1ccc2ccccc2n1,5,0,0.8,-3,24,1
Cc1cc(N)n(-c2cc(C)c3ccccc3n2)n1,.,1,0.2,0,84*,3
Cc1ccccc1N1C(=O)c2ccccc2NC1c1ccncc1 (configuration not stated),15,0,1,0,-4,0
Cc1cc(C(=O)Cn2cncn2)c(C)n1CCc1ccc(F)cc1,68*,1,1.1,-2,-6,6
c1ccc(-c2nc3cc4ccccc4cc3[nH]2)nc1,10,0,0,3,95*,1
CCNC(=S)NNC(=O)c1cc(-c2cccc(C)c2)nc2ccccc12,.,0,0.1,-4,89*,4
FC(F)(F)c1cc(Cl)c2nc(-c3ccccc3)cn2c1,2,0,0.6,-8,41,7
O=C(O)COc1ccccc1/C=N/NC(=O)c1ccc(F)cc1,.,1,0.5,-2,53*,3
Cn1cccc1-c1nc2ccc(NC(=O)c3ccco3)cc2[nH]1,4,1,0.9,0,10,3
Cc1ccc(S(=O)(=O)N2CCC(C(=O)Nc3nnc(C45CC6CC(CC(C6)C4)C5)s3)CC2)cc1,5,1,1.1,-1,-7,2
CCCc1nc(Nc2nc3ccccc3o2)nc(C)c1C(=O)OCC,6,1,0.6,-2,44,23
CCn1c2ccccc2c2cc(CN3CCN(S(=O)(=O)Cc4ccccc4)CC3)ccc21,16,2,1,2,-3,7
CCCCn1c(N)c(N(CCC(C)C)C(=O)COC(=O)c2ccco2)c(=O)[nH]c1=O,31*,1,1.1,-2,-7,1
C/C(=N\NC(=O)c1ccccc1O)c1ccc(Br)s1,22,-1,0.2,1,79*,5
CCn1cnc2cc(NCc3nc4ccccc4n3C)ccc21,6,1,0.5,-1,53*,47
CC(=O)C1=C(O)CC(c2ccccc2)CC1=NCCc1ccccc1 (configuration not stated),.,1,1,0,2,2
COc1ccc(-c2cn3c(n2)CCC3)cc1,6,0,0.8,2,25,1
O=C1c2ccccc2C(=O)N1/N=C/c1ccc(O)c(O)c1,4,0,0.3,-1,74*,3
COc1ccc2nc(NC(=S)NC(=O)c3ccco3)sc2c1,.,1,0.2,-1,76*,9
CCC12CN3CCN(CC(C3)/C1=N\NC(=O)c1ccc(F)cc1)C2,.,0,1.1,-2,-7,0
O=c1c2cnn(-c3ccccc3)c2nc(-c2ccco2)n1-c1ccccc1,35*,2,1,1,1,8
CC1=C/C(=C\c2ccc3c(c2)OCO3)C(=O)S1,8,0,0.5,1,51*,9
SMILES,Measles CPE,ABCB1 block,FLuc act counter,DTT redox prof,FLuc inhib CS,ABCG2 inh
COc1ccc2cc(-c3cc(C(=O)OCC(=O)NC4CCS(=O)(=O)C4)c4ccccc4n3)ccc2c1 (configuration not stated),15,-1,0,.,95*,-5
Cn1cc(Br)c(C(=O)N2CCc3ccccc32)n1,10,0,1,0,0,8
CCOC(=O)C1=C(C)NC2=C(C(=O)C(C(=O)OCC)C(c3ccco3)C2)C1c1ccccn1 (configuration not stated),50*,1,1.1,1,-8,8
CCc1ccc2nc3n[nH]c(N)c3cc2c1,19,0,0.3,2,70*,2
O=C(/C=C/c1nc2ccccc2s1)N1CCCCCC1,.,1,0.4,0,62*,21
COc1ccc(CCNS(=O)(=O)c2ccc3c(c2)CC(C)N3C(C)=O)cc1OC (configuration not stated),38*,1,1,-3,0,7
O=c1ccc(Cc2ccccn2)n[nH]1,37,-1,1.1,0,-6,-9
CC(C)Oc1ccc(/C(O)=C2/C(=O)C(=O)N(CCN(C)C)C2c2cccs2)cc1 (configuration not stated),3,0,1,0,-4,0
CCOC(=O)NC(=O)COC(=O)c1ccc(Sc2ncn[nH]2)c([N+](=O)[O-])c1,.,0,1,0,-1,0
CCOc1ccc(-c2ccc(SCC(=O)Nc3nnc(C)s3)nn2)cc1,.,0,0.3,0,65*,1
Cc1nn2c(c1-c1ccc(Cl)cc1)N=C(c1ccco1)CC2c1ccccc1 (configuration not stated),6,0,1,2,1,0
COc1cccc(NC(=O)CCC(=O)NCc2ccco2)c1,86*,0,1,0,-5,2
O=C(/C=C/c1ccccc1)NCCSc1ccc(Cl)cc1,9,0,1.1,6,-8,21
O=C1C[C@@H](c2ccc(O)cc2)Oc2cc(O)cc(O)c21,31*,0,1,0,-1,0
CC(=O)Oc1cccc(/C=C2\C=C(c3ccc(C)cc3)OC2=O)c1,.,-1,0.6,-2,44,-2
COc1cccc(-c2nnc(SCC(N)=O)n2-c2ccc(Cl)cc2)c1,57*,2,1,2,2,12
NC1=NN=C(c2ccc3c(c2)OCCO3)CS1,.,-1,0.2,-1,79*,1
CCCCCNC(=O)N[C@H](C(=O)O)C(C)C,7,0,1,0,-5,-1
CCN(CCCNC(=O)CCCOc1cc(=O)n(C)c2ccccc12)Cc1ccccc1,.,1,1,-1,2,5
COc1ccc(NC(=O)C(NCC(C)C)c2ccccc2)cc1Cl (configuration not stated),.,1,1,0,-3,3
O=C(Nc1ccccc1)N1CCn2c(nc3ccccc32)C1,48*,1,1,3,-3,2
c1ccc(CN2CCN(CCOCCOc3ccc4c(c3)CCC4)CC2)cc1,.,-1,1.1,-1,-6,-1
O=C(Nc1ccc(SC(F)(F)F)cc1)c1ccccn1,.,1,0.3,0,71*,17
Cc1ccc(Cn2nnc3c(=O)[nH]c(C4CCCN(S(=O)(=O)c5ccccc5)C4)nc32)cc1 (configuration not stated),46*,0,1.1,0,-11,1
